Data reported in ChEMBL document CHEMBL4406852, “Combating fluconazole-resistant fungi with novel β-azole-phenylacetone derivatives” (Eur J Med Chem, 2019).
In brackets after ≈: the same amount, converted by molar mass.

Columns and labels:
Format in all cases: functional
[1] = test system: Candida albicans; assay: Antifungal activity against Candida albicans SC5314 assessed as reduction in fungal growth incubated for 24 hrs by serial dilution method; conditions: SC5314, 24 h
Summary of the method: (§1)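 MIC by CLSI broth microdilution in RPMI 1640 buffered to pH 7.0 with MOPS. Compounds dissolved in DMSO and serially diluted to final 0.03–16 or 0.125–64 µg/mL. Inoculum 1–5 × 10^3 CFU/mL. Incubation 35 °C, 24 h. Drug-free growth and fungus-free blank controls. MIC is the lowest concentration preventing visible growth.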

[2] = test system: Candida albicans; assay: Antifungal activity against Candida albicans GIM 2.194 assessed as reduction in fungal growth incubated for 24 hrs by serial dilution method; conditions: GIM 2.194, 24 h; summary of the method: as §1
[3] = test system: Candida tropicalis; assay: Antifungal activity against Candida tropicalis GIM 2.183 assessed as reduction in fungal growth incubated for 24 hrs by serial dilution method; conditions: GIM 2.183, 24 h; summary of the method: as §1
[4] = test system: Nakaseomyces glabratus; assay: Antifungal activity against Candida glabrata assessed as reduction in fungal growth incubated for 24 hrs by serial dilution method; summary of the method: as §1
[5] = test system: Candida parapsilosis; assay: Antifungal activity against Candida parapsilosis GIM 2.190 assessed as reduction in fungal growth incubated for 24 hrs by serial dilution method; conditions: Lodderomyces parapsilosis, GIM 2.190, 24 h; summary of the method: as §1
[6] = test system: Candida albicans; assay: Antifungal activity against fluconazole-resistant Candida albicans 901 assessed as reduction in fungal growth incubated for 24 hrs by serial dilution method; conditions: Candida albicans, 901, 24 h
Summary of the method: (§2)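 Fluconazole-resistant C. albicans clinical isolates (17# and CaR from AIDS patients; 632, 901, 904 from clinic) tested by CLSI broth dilution MIC in RPMI 1640 buffered to pH 7.0 with MOPS. Compounds dissolved in DMSO, serially diluted to final 0.03–16 or 0.125–64 μg/mL; inoculum 1–5 × 10^3 CFU/mL; 35 °C, 24 h. MIC = lowest concentration inhibiting visible growth; fluconazole and itraconazole as controls.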

[7] = test system: Candida albicans; assay: Antifungal activity against fluconazole-resistant Candida albicans 904 assessed as reduction in fungal growth incubated for 24 hrs by serial dilution method; conditions: Candida albicans, 904, 24 h; summary of the method: as §2
[8] = test system: Candida albicans; assay: Antifungal activity against fluconazole-resistant Candida albicans 17 assessed as reduction in fungal growth incubated for 24 hrs by serial dilution method; conditions: Candida albicans, 17, 24 h; summary of the method: as §2
[9] = test system: Candida albicans; assay: Antifungal activity against fluconazole-resistant Candida albicans 632 assessed as reduction in fungal growth incubated for 24 hrs by serial dilution method; conditions: Candida albicans, 632, 24 h; summary of the method: as §2
[10] = test system: Candida albicans; assay: Antifungal activity against fluconazole-resistant Candida albicans CaR assessed as reduction in fungal growth incubated for 24 hrs by serial dilution method; summary of the method: as §2

SMILES	MIC [1] [µg/mL]	MIC [2] [µg/mL]	MIC [3] [µg/mL]	MIC [4] [µg/mL]	MIC [5] [µg/mL]	MIC [6] [µg/mL]	MIC [7] [µg/mL]	MIC [8] [µg/mL]	MIC [9] [µg/mL]	MIC [10] [µg/mL]
O=C(NC(Cn1cncn1)C(=O)c1ccccc1)c1ccc(-c2ccccc2)cc1 (stereo not drawn)	0.25 (≈ 0.631 µM)	2 (≈ 5.04 µM)	1 (≈ 2.52 µM)							
Cc1ccc(-c2ccc(C(=O)NC(Cn3ccnc3)C(=O)c3ccccc3)cc2)cc1 (stereo not drawn)	2 (≈ 4.88 µM)	> 16	> 16	> 64	> 64					
O=C(NC(Cn1ccnc1)C(=O)c1cccc(F)c1)c1ccc(-c2ccccc2)cc1 (stereo not drawn)	0.06 (≈ 0.145 µM)	0.125 (≈ 0.302 µM)	0.25 (≈ 0.605 µM)	1 (≈ 2.42 µM)	0.5 (≈ 1.21 µM)	0.25 (≈ 0.605 µM)	0.5 (≈ 1.21 µM)	> 64	1 (≈ 2.42 µM)	> 64
O=C(NC(Cn1ccnc1)C(=O)c1ccccc1F)c1ccc(-c2ccccc2)cc1F (stereo not drawn)	0.5 (≈ 1.16 µM)	1 (≈ 2.32 µM)	1 (≈ 2.32 µM)	> 64	1 (≈ 2.32 µM)	> 64	2 (≈ 4.64 µM)	8 (≈ 18.5 µM)	8 (≈ 18.5 µM)	4 (≈ 9.27 µM)
O=C(NC(Cn1ccnc1)C(=O)c1ccc(Cl)cc1)c1ccc(-c2ccccc2)cc1 (stereo not drawn)	0.06 (≈ 0.14 µM)	0.125 (≈ 0.291 µM)	0.06 (≈ 0.14 µM)	0.5 (≈ 1.16 µM)	0.25 (≈ 0.582 µM)	2 (≈ 4.65 µM)	2 (≈ 4.65 µM)	> 64	4 (≈ 9.3 µM)	> 64
O=C(NC(Cn1ccnc1)C(=O)c1ccccc1)c1ccc(-c2ccc(Cl)cc2)cc1 (stereo not drawn)	0.5 (≈ 1.16 µM)	> 16	> 16	> 64	> 64					
O=C(NC(Cn1ccnc1)C(=O)c1cccc(Cl)c1)c1ccc(-c2ccccc2)cc1F (stereo not drawn)	0.06 (≈ 0.134 µM)	0.125 (≈ 0.279 µM)	0.03 (≈ 0.067 µM)	0.25 (≈ 0.558 µM)	0.125 (≈ 0.279 µM)	> 64	> 64	> 64	> 64	> 64
O=C(NC(Cn1ccnc1)C(=O)c1ccccc1)c1ccc(-c2ccccc2)cc1Cl (stereo not drawn)	8 (≈ 18.6 µM)	> 16	> 16	> 64	> 64					
Cc1ccccc1-c1ccc(C(=O)NC(Cn2ccnc2)C(=O)c2ccccc2)cc1 (stereo not drawn)	> 16	> 16	> 16	> 64	> 64					
O=C(NC(Cn1ccnc1)C(=O)c1ccc(F)cc1)c1ccc(-c2ccccc2)c(F)c1 (stereo not drawn)	0.06 (≈ 0.139 µM)	0.25 (≈ 0.579 µM)	0.25 (≈ 0.579 µM)	0.5 (≈ 1.16 µM)	0.25 (≈ 0.579 µM)	> 64	4 (≈ 9.27 µM)	> 64	4 (≈ 9.27 µM)	> 64
O=C(NC(Cn1ccnc1)C(=O)c1ccccc1)c1ccc(-c2ccccc2Cl)cc1 (stereo not drawn)	2 (≈ 4.65 µM)	> 16	> 16	4 (≈ 9.3 µM)	> 64					
O=C(NC(Cn1ccnc1)C(=O)c1ccccc1)c1ccc(-c2ccccc2)c(F)c1 (stereo not drawn)	0.06 (≈ 0.145 µM)	0.125 (≈ 0.302 µM)	0.06 (≈ 0.145 µM)	0.25 (≈ 0.605 µM)	0.125 (≈ 0.302 µM)	0.25 (≈ 0.605 µM)	2 (≈ 4.84 µM)	> 64	2 (≈ 4.84 µM)	> 64
O=C(NC(Cn1ccnc1)C(=O)c1ccccc1)c1ccc(-c2ccc(F)cc2)cc1 (stereo not drawn)	4 (≈ 9.67 µM)	> 16	8 (≈ 19.3 µM)	> 64	> 64					
O=C(NC(Cn1ccnc1)C(=O)c1ccccc1F)c1ccc(-c2ccccc2)c(F)c1 (stereo not drawn)	0.5 (≈ 1.16 µM)	0.5 (≈ 1.16 µM)	4 (≈ 9.27 µM)	> 64	2 (≈ 4.64 µM)	0.25 (≈ 0.579 µM)	0.25 (≈ 0.579 µM)	> 64	1 (≈ 2.32 µM)	> 64
CCC(C)n1ncn(-c2ccc(N3CCN(c4ccc(OCC5COC(Cn6cncn6)(c6ccc(Cl)cc6Cl)O5)cc4)CC3)cc2)c1=O (stereo not drawn) [ITRACONAZOLE]	0.03 (≈ 0.0425 µM)	0.03 (≈ 0.0425 µM)	0.03 (≈ 0.0425 µM)	0.125 (≈ 0.177 µM)	0.125 (≈ 0.177 µM)	> 64	> 64	0.25 (≈ 0.354 µM)	> 64	0.25 (≈ 0.354 µM)
